The test system of data set [1] is MDA-MB-231. Briefly: Inhibition of cell invasion in human MDA-MB-231 cells assessed as total number of cells at 10 uM after 24 hrs by matrigel invasion assay relative to control. It counts as functional. The conditions noted are these: MDA-MB-231, 24 h.
Data set [2] concerns MDA-MB-231. Nature of the data set: Inhibition of cell migration in human MDA-MB-231 cells assessed as total number of cells after 24 hrs by transwell migration assay. It counts as functional, cell-based. The conditions noted are these: for IC50: MDA-MB-231, 24 h. In a few lines: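 Dose-response transwell migration in MDA-MB-231 cells: 2.5 × 10^4 cells in serum-free upper chamber, 5% FBS in the lower chamber.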

Data set [3] concerns MDA-MB-231. Briefly: Cytotoxicity against human MDA-MB-231 cells assessed as colony formation at 10 uM after 2 weeks relative to control. It is filed as cell-based. Conditions: mda-mb-231, 336 h. In a few lines:
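Clonogenic assay: MDA-MB-231 cells grown for 14 days in six-well plates with or without 10 μM compound. Colony formation expressed as % of DMSO vehicle control.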

For data set [4], the system named is HeLa. Briefly: Inhibition of cell migration in human HeLa cells assessed as total number of cells at 10 uM after 24 hrs by transwell migration assay relative to control. It counts as functional.
Data set [5] concerns HeLa. Briefly: Cytotoxicity against human HeLa cells assessed as colony formation at 10 uM after 2 weeks relative to control. It is filed as cell-based. The conditions noted are these: 336 h.
The subject of data set [6] is MDA-MB-231. Briefly: Inhibition of cell migration in human MDA-MB-231 cells assessed as total number of cells at 10 uM after 24 hrs by transwell migration assay relative to control; values are per cent of control. The conditions noted are these: MDA-MB-231, 24 h.
In data set [7] the test system is MDA-MB-231. Briefly: Reduction of fascin localization in actin-rich membrane protrusion in human MDA-MB-231 cells at 10 uM by immuno fluorescence microscopic analysis. It is filed as functional, cell-based.
The test system of data set [8] is MDA-MB-231. Briefly: Inhibition of serum-induced actin-rich membrane protrusion in human MDA-MB-231 cells assessed as reduction of f-actin intensity at 10 uM after overnight incubation by fluorescent microscopic analysis. It is filed as functional. The essentials:
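MDA-MB-231 cells serum-starved with or without 10 μM compound, then serum-stimulated for 2 h to induce actin-rich membrane protrusions. F-actin was stained and imaged by fluorescence microscopy, and f-actin intensity was quantified against DMSO-treated cells.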

The test system of data set [9] is A549. Briefly: Inhibition of cell migration in human A549 cells assessed as total number of cells at 10 uM after 24 hrs by transwell migration assay relative to control. The conditions noted are these: A549, 24 h. It counts as functional.

The source made the active and inactive calls. No cut-off for these calls is given here.

One may read the inhibition as the relative decrease from the control value, in per cent. For orientation: IC50 means the concentration at which inhibition is half-maximal.

Turning to `CCn1c(-c2ccccc2)cs/c1=N/C(=O)c1cccs1`, the inhibition at 10 µM was 40% in data set [1] and 60% in data set [4]. The IC50 in data set [2] was 2080 nM. Further, the values for the Activity in [3] and in data set [5] were 97.7% and 45%, respectively. Also, in data set [6], the level, % of control at 10 µM turned out to be 32.1%.
For the compound `COc1cc(OC)c(-c2csc(NC(=O)c3ccccc3)n2)c(OC)c1`, in data set [3], the Activity is recorded as 108.8%. For the same compound, in [6], the level, % of control at 10 µM worked out at 59.2%.
Regarding `Cc1ccc(-c2csc(N)n2)c(C)c1`, in [3], the Activity was 110.9%. Besides, the level, % of control at 10 µM in data set [6] was found to be 45.5%.
Regarding `O=C(Nc1nc(-c2ccccc2)cs1)c1ccc(Br)cc1`, the Activity in [3] amounted to 98.6%. Moreover, in data set [6], the level, % of control at 10 µM came out at 103%.
The matching figures for `Cc1ccc(-c2csc(N(C)C(=O)c3cccs3)n2)c(C)c1`: 97.7% and 72.2%.
The like results for `COc1ccc(C(=O)Nc2nc(-c3ccccc3)cs2)cc1OC` were, in that order, 57.3% and 18.6%.
The matching figures for `CCCCCCCCCCCC(=O)N(C)c1nc(-c2ccccc2)cs1`: 111.1% and 80%.
As for `Cc1ccc(-c2cs/c(=N/C(=O)c3cccs3)n2C)c(C)c1`, in data set [3], the Activity was 102.3%. The level, % of control at 10 µM in [6] came to 37.1%.
The like results for `COc1ccc(C(=O)N(C)c2nc(-c3ccccc3)cs2)cc1OC` were, in that order, 97.1% and 43.5%.
The matching figures for `COc1cc(C(=O)/N=c2/scc(-c3ccccc3)n2C)cc(OC)c1OC`: 75.4% and 26.5%.
The matching figures for `Cc1ccc(-c2csc(NC(=O)c3cccs3)n2)c(C)c1`: 67.5% and 40.9%.
On to `Cc1ccc(-c2cs/c(=N/C(=O)c3ccccc3)n2C)c(C)c1`, for which the outcome in [7] was Active. In addition, the inhibition at 10 µM in data set [8] was 55%; in data set [1] it was 60%; in [9], 80%; in data set [4] it was 80%. Besides, the inhibition result in data set [2] is “Dose-dependent effect”. Besides, the IC50 in data set [2] came to 176 nM. Also, the Activity is listed as 120.9% in data set [3] and 85% in [5]. For the same compound, the level, % of control at 10 µM in data set [6] is 14.3%.
For the compound `CN(C(=O)c1ccccc1)c1nc(-c2ccccc2)cs1`, the inhibition at 10 µM came out at 40% in data set [1] and 60% in data set [4]. Besides, in data set [2], the IC50 is 366 nM. Further, the Activity in data set [3] was determined as 123.4%. In addition, the level, % of control at 10 µM in [6] was found to be 39.2%.
`Cn1c(-c2ccccc2)cs/c1=N/C(=O)c1ccc(Br)cc1`: the Activity in data set [3] is 63.8%. The level, % of control at 10 µM in [6] was determined as 59.7%.
The matching figures for `Cn1c(-c2ccccc2)cs/c1=N/C(=O)c1cccs1`: 85% and 43.3%.
The matching figures for `Cn1c(-c2ccccc2)cs/c1=N/C(=O)c1ccco1`: 107.3% and 77.6%.
On to `O=C(Nc1nc(-c2ccccc2)cs1)C1CCCCC1`, for which, in [3], the Activity amounted to 103.4%. The level, % of control at 10 µM in data set [6] came out at 92.7%.
For the compound `CCN(C(=O)c1ccco1)c1nc(-c2ccccc2)cs1`, the Activity in data set [3] is on record as 96.5%. Also, in data set [6], the level, % of control at 10 µM amounted to 54.5%.
With `Cc1ccc(-c2csc(NC(=O)c3ccccc3)n2)c(C)c1`, the inhibition at 10 µM in data set [1] was determined as 40%; in data set [4], 60%. Moreover, the IC50 in [2] was 839 nM. Moreover, the Activity in data set [3] came out at 85%. Moreover, the level, % of control at 10 µM in [6] was 33.7%.
Regarding `O=C(Nc1nc(-c2ccccc2)cs1)c1cccnc1`, the Activity in [3] was 102.8%. Moreover, the level, % of control at 10 µM in [6] was 80.8%.
As to `CCCCCCCCCCCC(=O)Nc1nc(-c2ccccc2)cs1`, the values for the inhibition at 10 µM in [1] and in [4] were 40% and 60%, respectively. Also, the IC50 in data set [2] was found to be 1010 nM. Also, the Activity is 71.5% in data set [3] and “Non-toxic” in [5]. The level, % of control at 10 µM in data set [6] is 28.3%.
In the case of `CCCCCC(=O)Nc1nc(-c2ccccc2)cs1`, in [3], the Activity was 90.7%. The level, % of control at 10 µM in data set [6] stood at 75.2%.
Turning to `Nc1nc(-c2ccccc2)cs1`, the Activity in data set [3] was 103.6%. The level, % of control at 10 µM in data set [6] was 86%.
As to `COc1cc(OC)c(-c2csc(N(C)C(=O)c3ccccc3)n2)c(OC)c1`, the Activity in [3] came to 110.4%. The level, % of control at 10 µM in data set [6] was 91.5%.
The like results for `O=C(Nc1nc(-c2ccccc2)cs1)c1ccco1` were, in that order, 98.8% and 88%.
As to `Cn1c(-c2ccccc2)cs/c1=N/C(=O)c1ccc(Cl)cc1`, the inhibition at 10 µM in [1] was 40%; in data set [4], 60%. The IC50 in data set [2] was 1120 nM. Also, in [3], the Activity is 98.2%. For the same compound, in data set [6], the level, % of control at 10 µM was determined as 28.1%.
Regarding `O=C(Nc1nc(-c2ccccc2)cs1)c1ccc(Cl)cc1`, the Activity in data set [3] stood at 95%. In [6], the level, % of control at 10 µM is 78%.
The like results for `COc1ccc(C(=O)/N=c2/scc(-c3ccccc3)n2C)cc1OC` were, in that order, 40.9% and 35.9%.
Turning to `O=C(Nc1nc(-c2ccccc2)cs1)c1cccs1`, the results for the inhibition at 10 µM in [1] and in [4] were 40% and 60%, respectively. Also, in data set [2], the IC50 came out at 2490 nM. For the same compound, the Activity in [3] stood at 85.9%. For the same compound, the level, % of control at 10 µM in data set [6] is 34.5%.
Turning to `Cn1c(-c2ccccc2)cs/c1=N/C(=O)c1cccnc1`, in data set [3], the Activity was 111.5%. Further, in data set [6], the level, % of control at 10 µM amounted to 62%.
With `COc1cc(OC)c(-c2cs/c(=N/C(=O)c3ccccc3)n2C)c(OC)c1`, the Activity in data set [3] is recorded as 94%. The level, % of control at 10 µM in data set [6] worked out at 40.6%.
As to `Cn1c(-c2ccccc2)cs/c1=N/C(=O)c1ccccc1`, the inhibition at 10 µM in [1] was 40%; in data set [4], 60%. In addition, in data set [2], the IC50 was found to be 189 nM. Moreover, the Activity in data set [3] was 25.2%; in [5], “Toxic”. Besides, in [6], the level, % of control at 10 µM came to 13%.
On to `CCCCCC(=O)N(C)c1nc(-c2ccccc2)cs1`, for which the Activity in data set [3] came out at 127.5%. Moreover, the level, % of control at 10 µM in [6] worked out at 71.4%.
The like results for `O=C(Nc1nc(-c2ccccc2)cs1)C1CCCC1` were, in that order, 99.8% and 68.2%.
Regarding `CN(C(=O)C1CCCC1)c1nc(-c2ccccc2)cs1`, the Activity in data set [3] was found to be 132.4%. Besides, the level, % of control at 10 µM in data set [6] stood at 54.3%.
The matching figures for `CN(C(=O)C1CCCCC1)c1nc(-c2ccccc2)cs1`: 97.5% and 72.7%.
As to `O=C(Nc1nc(-c2ccccc2)cs1)c1ccccc1`, the inhibition at 10 µM in data set [1] was found to be 40%; in data set [4] it was 60%. The IC50 in data set [2] was determined as 1290 nM. Further, in data set [3], the Activity worked out at 105.2%. In addition, the level, % of control at 10 µM in data set [6] worked out at 31.3%.
As to `CN(C(=O)c1ccc(Br)cc1)c1nc(-c2ccccc2)cs1`, the Activity in [3] is 107.7%. Besides, the level, % of control at 10 µM in data set [6] was 78.2%.
As to `COc1cc(C(=O)Nc2nc(-c3ccccc3)cs2)cc(OC)c1OC`, the Activity in [3] is given as 80.9%. Besides, the level, % of control at 10 µM in data set [6] is 46.5%.
For the compound `O=C(Nc1nc(-c2ccccc2)cs1)c1ccncc1`, the inhibition at 10 µM in data set [1] was determined as 40%; in [4], 60%. In addition, the IC50 in data set [2] came to 2870 nM. For the same compound, the Activity in [3] is 95.5%. Also, in data set [6], the level, % of control at 10 µM stood at 32.3%.

These data come from ChEMBL document CHEMBL2321666, “Discovery of a Series of Thiazole Derivatives as Novel Inhibitors of Metastatic Cancer Cell Migration and Invasion” (ACS Med Chem Lett, 2013).
